Data reported in ChEMBL document CHEMBL1140911, “Semisynthesis, biological activity, and molecular modeling studies of C-ring-modified camptothecins” (J Med Chem, 2009).
Where a name gives a salt, the structure may show the parent alone. The source made the active and inactive calls. No cut-off for these calls is given here.

Experiments:
[1] = tested on: NCI-H460; assay: Antiproliferative activity against human NCI-H460 cells after short term exposure for 1 hr measured after 72 hrs in drug-free medium; type: functional, cell-based
In short: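 NCI-H460 human NSCLC cells grown in RPMI 1640 with 10% FCS. IC50 is the concentration giving 50% decrease in cell growth relative to untreated control.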

[2] = target: T1, DNA topoisomerase 1 (Homo sapiens) (UniProt P11387); assay: Induction of human recombinant topoisomerase 1-mediated SV40 DNA cleavage at 1 to 50 uM after 30 mins by PAGE
T1 sequence (whole entry): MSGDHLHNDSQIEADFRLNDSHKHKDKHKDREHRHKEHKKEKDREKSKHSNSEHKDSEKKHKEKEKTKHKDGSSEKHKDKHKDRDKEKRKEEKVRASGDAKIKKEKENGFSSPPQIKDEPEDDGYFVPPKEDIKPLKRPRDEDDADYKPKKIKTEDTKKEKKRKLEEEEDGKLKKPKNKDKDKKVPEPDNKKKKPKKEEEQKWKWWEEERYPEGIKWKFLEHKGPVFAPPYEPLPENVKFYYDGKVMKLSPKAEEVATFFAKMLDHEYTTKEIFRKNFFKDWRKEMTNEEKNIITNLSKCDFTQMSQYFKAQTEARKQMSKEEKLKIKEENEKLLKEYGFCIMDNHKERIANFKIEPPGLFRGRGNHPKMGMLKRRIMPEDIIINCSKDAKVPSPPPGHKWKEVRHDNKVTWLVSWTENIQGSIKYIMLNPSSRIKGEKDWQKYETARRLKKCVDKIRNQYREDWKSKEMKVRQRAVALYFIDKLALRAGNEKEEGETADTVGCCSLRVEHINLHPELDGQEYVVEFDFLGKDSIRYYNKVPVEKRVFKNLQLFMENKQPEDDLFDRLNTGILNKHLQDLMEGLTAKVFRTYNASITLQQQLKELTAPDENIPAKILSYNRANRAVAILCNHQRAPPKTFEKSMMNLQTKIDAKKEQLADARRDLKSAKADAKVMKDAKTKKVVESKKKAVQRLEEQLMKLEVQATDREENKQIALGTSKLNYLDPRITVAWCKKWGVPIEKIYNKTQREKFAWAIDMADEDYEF
In short: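 Substrate was a gel-purified 751-bp BamHI-EcoRI SV40 DNA fragment, uniquely 3′-end labeled (20 000 cpm/sample). It was reacted with full-length human recombinant topo I and drug at 1, 10 and 50 µM in 10 mM Tris-HCl pH 7.6, 150 mM KCl, 5 mM MgCl2, 15 µg/mL BSA, 0.1 mM DTT, 30 min at 37 °C. Stopped with 0.5% SDS/0.3 mg/mL proteinase K, 45 min, 42 °C. Run on denaturing 8% polyacrylamide gel and quantified by phosphorimaging. Band intensity was compared with SN38 reference.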

SMILES	IC50 [1] [µM]	Activity [2]
CC[C@@]1(O)C(=O)OCc2c1cc1n(c2=O)C(CCCO)c2cc3ccccc3nc2-1 (mixture of isomers)	16	–
CC[C@@]1(O)C(=O)OCc2c1cc1n(c2=O)[C@@H](F)c2cc3ccccc3nc2-1	56	Active
CC[C@@]1(O)C(=O)OCc2c1cc1n(c2=O)[C@@H](N(NC(=O)OCc2ccccc2)C(=O)OCc2ccccc2)c2cc3ccccc3nc2-1	85	–
CCc1c2c(nc3ccc(O)cc13)-c1cc3c(c(=O)n1C2)COC(=O)[C@]3(O)CC [7-ETHYL-10-HYDROXYCAMPTOTHECIN]	0.13	Active
CC[C@@]1(O)C(=O)OCc2c1cc1n(c2=O)Cc2cc3c(CN(C)C)c(O)ccc3nc2-1 [TOPOTECAN HYDROCHLORIDE]	0.61	–
CC[C@@]1(O)C(=O)OCc2c1cc1n(c2=O)C(N=[N+]=[N-])(N=[N+]=[N-])c2cc3ccccc3nc2-1 (stereo not given in full)	9.3	–
CC[C@@]1(O)C(=O)OCc2c1cc1n(c2=O)[C@H](N(NC(=O)OCc2ccccc2)C(=O)OCc2ccccc2)c2cc3ccccc3nc2-1	60	–
CC[C@@]1(O)C(=O)OCc2c1cc1n(c2=O)C(N)c2cc3ccccc3nc2-1 (stereo not given in full)	30	Active
CC[C@@]1(O)C(=O)OCc2c1cc1n(c2=O)C(C)c2cc3ccccc3nc2-1 (mixture of isomers)	5.9	Active
CC[C@@]1(O)C(=O)OCC2=C1C=C1c3nc4ccccc4cc3C3NN=C2N13 (mixture of isomers)	46.8	Active
CC[C@@]1(O)C(=O)OCc2c1cc1n(c2=O)[C@H](N(NC(=O)OC(C)(C)C)C(=O)OC(C)(C)C)c2cc3ccccc3nc2-1	77	Active
CC[C@@]1(O)C(=O)OCc2c1cc1n(c2=O)[C@H](N=[N+]=[N-])c2cc3ccccc3nc2-1	6.7	Active
CC[C@@]1(O)C(=O)OCc2c1cc1n(c2=O)[C@H](F)c2cc3ccccc3nc2-1	56	Active
CC[C@@]1(O)C(=O)OCc2c1cc1c3nc4ccccc4cc3c3nnc2n13	10.6	Active
CC[C@@]1(O)C(=O)OCc2c1cc1n(c2=O)[C@@H](N(NC(=O)OC(C)(C)C)C(=O)OC(C)(C)C)c2cc3ccccc3nc2-1	> 173	–
CC[C@@]1(O)C(=O)OCc2c1cc1n(c2=O)[C@@H](N=[N+]=[N-])c2cc3ccccc3nc2-1	11.5	–
